How the values were obtained:
[1] = Dissociation constant, pKa by spectrophotometry; assay type: physicochemical
[2] = tested on: Plasmodium falciparum; test: Antiplasmodial activity against chloroquine-resistant Plasmodium falciparum W2 assessed as inhibition of [3H]hypoxanthine incorporation; assay type: functional, organism-based
[3] = tested on: Plasmodium falciparum; test: Antiplasmodial activity against chloroquine-sensitive Plasmodium falciparum 3D7 assessed as inhibition of [3H]hypoxanthine incorporation; assay type: functional, organism-based
[4] = Selectivity index, ratio of IC50 for human KB cells to IC50 for chloroquine-resistant Plasmodium falciparum FCR3/Gambia; assay type: toxicity, cell-based; conditions: read-out: Ratio IC50
Outline: (§1)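 SI is the ratio of the KB-cell IC50 to the parasite [3H]hypoxanthine IC50 for the given strain. KB cells were grown in D-MEM with 10% FCS and antibiotics under 5% CO2 and plated at 650 cells/well. After 24 h they were treated with compounds in DMSO (0.5 nM to 10 µM; 1% DMSO final) for 72 h. MTS was then added for 3 h at 37 °C and A490 was read against controls. IC50 runs were done in separate duplicate.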

[5] = Selectivity index, ratio of IC50 for human KB cells to IC50 for chloroquine-resistant Plasmodium falciparum Bre1; assay type: toxicity, cell-based; conditions: read-out: Ratio IC50; outline: as §1
[6] = Selectivity index, ratio of IC50 for human KB cells to IC50 for chloroquine-sensitive Plasmodium falciparum 3D7; assay type: toxicity, cell-based; conditions: read-out: Ratio IC50; outline: as §1
[7] = tested on: KB; test: Cytotoxicity against human KB cells after 72 hrs by MTS assay; assay type: cell-based
Outline: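 KB cells were grown in D-MEM with 10% fetal calf serum, penicillin, streptomycin and fungizone, under 5% CO2. They were seeded at 650 cells/well and dosed 24 h later with compounds in DMSO, from 0.5 nM upward; controls got DMSO (1% final). MTS was added for 3 h at 37 °C and absorbance read at 490 nm as % of control. IC50 came from separate duplicate experiments.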

[8] = tested on: Plasmodium falciparum; test: Antiplasmodial activity against chloroquine-resistant Plasmodium falciparum FCR3/Gambia assessed as inhibition of [3H]hypoxanthine incorporation; assay type: functional, organism-based; conditions: FCR-3/Gambia
[9] = Selectivity index, ratio of IC50 for human KB cells to IC50 for chloroquine-resistant Plasmodium falciparum W2; assay type: toxicity, cell-based; conditions: read-out: Ratio IC50; outline: as §1
[10] = Binding affinity to synthetic hematin by spectrophotometry
Outline: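 Monomeric hematin solution: hematin in 0.1 M NaOH with DMSO and 0.02 M sodium phosphate buffer (pH 6.0), made up with water. Drug and hematin were mixed at 10 molar ratios. Complex stoichiometry and dissociation constant Kd were determined by spectrophotometric methods.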

[11] = Inhibition of beta-hematin formation after 18 hrs; assay type: functional
Outline: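 Modified BHIA: 8 mM hemin in DMSO (0.4 µmol per tube) was mixed with compounds in DMSO or DMSO/MeOH (1:1) at 0–10 molar equivalents to hemin, in triplicate. Acetate buffer held pH 5, and water-only controls were run. Hematin was quantified after serial dilution in 0.1 M NaOH, by absorbance at 405 nm. IC50 was taken as the concentration inhibiting crystallization by 50%.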

[12] = tested on: Plasmodium falciparum; test: Antiplasmodial activity against chloroquine-resistant Plasmodium falciparum Bre1 assessed as inhibition of [3H]hypoxanthine incorporation; assay type: functional, organism-based

Compound | pKa [1] | IC50 [2] | IC50 [3] | selectivity ratio [4] | selectivity ratio [5] | selectivity ratio [6] | IC50 [7] | IC50 [8] | selectivity ratio [9] | Kd [10] | IC50 [11] | IC50 [12]
CCCCCCCNc1c2ccc(Cl)cc2nc2ccc(OC)cc12 | 7.5 | 27.2 µM | 18.1 µM | 0.06 | 0.05 | 0.04 | 0.85 µM | 14.6 µM | 0.02 | 5.4 µM | 1500 µM | 16.3 µM
CCN(CC)CCCC(C)Nc1ccnc2cc(Cl)ccc12 (stereo not drawn) [CHLOROQUINE] | – | – | – | – | – | – | 22.5 µM | – | – | 5.4 µM | 900 µM | –
NCCC(=O)NCCC(=O)Nc1c2ccccc2nc2ccccc12 | 4.53 | 20.9 µM | 40.9 µM | 3.4 | 2.8 | 1.5 | 60.1 µM | 17.8 µM | 2.9 | 4 µM | 1800 µM | 21.6 µM
COc1ccc2nc3cc(Cl)ccc3c(NCCCCN)c2c1 | 9.1 | 0.25 µM | 0.067 µM | 2.4 | 2 | 8.9 | 0.6 µM | 0.25 µM | 2.4 | 8.1 µM | 1000 µM | 0.3 µM
NCCCCCCNc1c2ccccc2nc2ccccc12 | 9.86 | 0.6 µM | 1.13 µM | 2.2 | 1.8 | 0.7 | 0.79 µM | 0.36 µM | 1.3 | 4.6 µM | 300 µM | 0.43 µM
NCCCCCCCC(=O)Nc1c2ccccc2nc2ccccc12 | 4.59 | 50 µM | 41.9 µM | 1.8 | 2 | 1.3 | 52.9 µM | 28.6 µM | 1.1 | – | 1100 µM | 26.7 µM
COc1ccc2nc3cc(Cl)ccc3c(NCCCCCCNc3c4ccc(Cl)cc4nc4ccc(OC)cc34)c2c1 | 8.23 | 4.55 µM | 3.39 µM | 0.05 | 0.045 | – | 0.05 µM | 1.01 µM | 0.01 | 20 µM | 1300 µM | 1.11 µM
COc1ccc2nc3cc(Cl)ccc3c(NCCCCCCN)c2c1 | 9.2 | – | – | 3.5 | 4.1 | 5.4 | 0.7 µM | – | 3.9 | 4.4 µM | 400 µM | –
COc1ccc2nc3cc(Cl)ccc3c(NCCN)c2c1 | 7.94 | 0.25 µM | 0.042 µM | 6 | 7 | 50 | 2.07 µM | 0.33 µM | 8 | 4.2 µM | 4600 µM | 0.28 µM

Source: ChEMBL document CHEMBL1153081, “Antimalarial acridines: synthesis, in vitro activity against P. falciparum and interaction with hematin” (Bioorg Med Chem, 2009)
